Article PMC3786204 (Journal of immunology (Baltimore, Md. : 1950), 2013)

What was measured:
Type in all cases: cell-based, human
[1] = test system: DENV3 specific CTL; experiment: Surface CD8 expression on DENV3 epitope specific CTL; details: CTL primed against DENV3 NS3 399–407 KLNDWDFVV
How it was run: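 CD8+ T cells were negatively selected from HIV-1-seronegative HLA-A*0201 donors and plated at 7.5×10^5/well. They were primed with DENV3 epitope-pulsed αDC1 (7.5×10^4/well) plus γ-irradiated J558-CD40L cells (5×10^4/well). rhIL-2 (50 IU/ml), rhIL-7 (10 ng/ml) and rhIL-15 (1 ng/ml) were added at day 4. CTL were tested against serotype-variant peptides, with CD8 read by flow cytometry.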

[2] = test system: DC; experiment: DC IL-12p70 producing capacity after CD40L stimulation; details: exogenous TNF-α 50 ng/ml, 48h, then CD40L stimulation
[3] = test system: DC; experiment: DC maturation, surface CD86 by flow cytometry; details: 48h; for Effect on CTL-induced DC maturation (CD86 enhancement): PLN9 expressing DC + CTL, sTNF-R1 0.1 μg/ml, sIFNγ-R1 1 μg/ml
How it was run: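 Day 5 autologous immature DC were co-cultured for 48h with TLN9-specific CTL (2×10^5 cells/well) plus variant peptide PLN9 (1 μg/ml), with or without blockers sTNF-RI (0.1 μg/ml) or IFNγ-R1 (1 μg/ml). Controls were TNF-α (50 ng/ml)-matured DC and peptide-exposed DC without CTL. DC surface CD86 was measured by flow cytometry.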

[4] = test system: autologous iDC; experiment: 4 h 51Cr-release cytotoxicity assay; details: 1 μg/ml peptide, TLN9-specific CTL
How it was run: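 Targets were autologous iDC, generated by culturing monocytes 5–7 days in IMDM with 10% FBS, GM-CSF and IL-4 (both 1000 IU/ml), then peptide-pulsed. Effectors were CTL primed in vitro from CD8+ T cells of HIV-1-seronegative HLA-A*0201 donors, using peptide-pulsed αDC1. Lysis was read by standard 4 h 51Cr release.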

[5] = test system: HIV-1 p24 Gag151–159 specific CTL; experiment: Surface CD8 expression on peptide reactive CTL; details: TLN9-specific CTL, gated on IFN-γ producing cells; CTL lines from 5 donors
How it was run: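 CTL lines were primed in vitro from 5 HIV-1-naïve donors and maintained with IL-2 (200 IU/ml) and IL-7 (10 ng/ml). They were restimulated with peptide variants and assessed by intracellular cytokine staining with anti-CD28/CD49d and Golgistop/Golgiplug. CD8 MFI was read on IFN-γ-producing cells by multiparameter flow cytometry. Statistics used one-way ANOVA with Tukey post hoc test.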

[6] = test system: autologous iDC; experiment: Flow cytometry viability and recovery of iDC in CTL:DC co-cultures; details: CTL and iDC co-culture, 6h, 3:1 CTL:DC
How it was run: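 CTL were added to day-5 autologous iDC for 6h at 3:1 (CTL:DC). Cultures had no peptide, irrelevant control, priming or variant peptide; titration used decreasing cognate peptide down to .001 μg/ml. Cell loss came from recovered cell-type ratios gated by light scatter and CD3 (T cells) or CD86 (DC). Viability of DC-gated events used LIVE/DEAD Aqua. Three experiments, ± standard error.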

[7] = test system: iDC; experiment: Microscopy of iDC:CTL co-cultures; details: 24 h co-culture, light microscopy
How it was run: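 CTL (2×10^5 cells/well) were added to day-5 autologous iDC cultures with 1 μg/ml irrelevant, priming or variant 9mer peptide. Co-cultures were examined by light microscopy after 24h. For SEM, cells grew on glass coverslips removed at 24h, fixed in 2.5% glutaraldehyde in PBS and post-fixed in 1% aqueous osmium tetroxide.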

[8] = test system: autologous pre-activated CD4+ T cells; experiment: CTL cytotoxicity against peptide-pulsed CD4+ T cell targets; details: targets pulsed with 1 μg/mL peptide, 18h co-culture
How it was run: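 Targets: PBMC activated 5 days with PHA (1μg/ml) and rIL-2 (100 IU/ml), then CD4+ cells negatively selected, pulsed 1 h with 1μg/mL peptide and washed. Co-cultured with CTL 18h at 37°C at CTL:target 3:1, 1:1, 0.3:1 and 0:1. Stained for CD4/CD8, fixed/permeabilized, 7-AAD 20 min at 37°C. Linear 7-AAD on singlet CD4+ events scored G1, S/G2 and sub-G1 fractions. 4 experiments.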

[9] = test system: Gag77–85 reactive CTL from HIV-1 positive donor; experiment: Surface CD8 expression on memory CTL expanded from HIV-1 positive donor PBMC; details: CTL expanded from PBMC 6 months post seroconversion

KLTDWDFVV
CD8 expression on reactive CTL [1]: CD8 expression was maintained

RTNDWDFVV
CD8 expression on reactive CTL [1]: CD8 expression was maintained

TNF-α
IL-12p70 producing ability of DC matured with the factor [2]: curtailed
CD86 expression of DC matured with the factor ([3]; exogenous TNF-α 50 ng/ml): high levels of CD86

TLNAWVKVV [TLN9]
CTL lytic activity against peptide-labeled iDC [4]: showed lytic activity
Surface expression of CD8 on peptide reactive CTL [5]: decreased
Peptide concentration at which a substantial drop in killing occurs [6]: .001 µg/mL
DC morphology / survival in co-culture with CTL [7]: failed to survive

KLNDWDFVV [reference compound]
CD8 expression on reactive CTL [1]: down-regulation of CD8

PLNAWVKVV [PLN9]
CTL lytic activity against peptide-labeled iDC [4]: dramatically reduced
Killing of peptide-labeled CD4+ T cell targets by TLN9-specific CTL [8]: not effectively killed
Surface expression of CD8 on peptide reactive CTL [5]: maintained
DC morphology / survival in co-culture with CTL [7]: pronounced webbed network of long cellular extensions

SLFNTVATL
CD8 expression on reactive CTL [9]: down-regulation occurred

B1: sIFNγ-rec1: soluble IFN-γ receptor 1, IFN-γ blocker (protein, UniProt P15260 18-245, looked up)
extracellular domain: EMGTADLGPSSVPTPTNVTIESYNMNPIVYWEYQIMPQVPVFTVEVKNYGVKNSEWIDACINISHHYCNISDHVGDPSNSLWVRVKARVGQKESAYAKSEEFAVCRDGKIGPPKLDIRKEEKQIMIDIFHPSVFVNGDEQEVDYDPETTCYIRVYNVYVRMNGSEIQYKILTQKEDDCDEIQCQLAIPVSSLNSQYCVSAEGVLHVWGVTTEKSKEVCITIFNSSIKG
modifications: extracellular domain
Effect on CTL-induced DC maturation (CD86 enhancement) [3]: did not inhibit

B2: sTNF-rec1: Human soluble TNF receptor I, TNF-α blocker (protein, UniProt P19438 30-211, looked up)
extracellular domain: LVPHLGDREKRDSVCPQGKYIHPQNNSICCTKCHKGTYLYNDCPGPGQDTDCRECESGSFTASENHLRHCLSCSKCRKEMGQVEISSCTVDRDTVCGCRKNQYRHYWSENLFQCFNCSLCLNGTVHLSCQEKQNTVCTCHAGFFLRENECVSCSNCKKSLECTKLCLPQIENVKGTEDSGTT
modifications: extracellular domain
Effect on CTL-induced DC maturation (CD86 enhancement) [3]: partially reduced
